Source: PubChem BioAssay
Rpn11 block: blocks the human proteasome subunit Rpn11; human 26S proteasome, Ub4-pepOG fluorescence polarization; 20S core pre-blocked with epoxomicin; hit rate 0.59% among 360,000; inhibition, % at 20 µM;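 active means inhibition at 20 µM, scaled to each plate's controls, above about 33%, limit read from the data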
Xi reactivation: X-chromosome reactivation activator; XiGFP mouse fibroblasts, % GFP-positive cells imaging, 3 d; cells co-treated with 5-aza-dC sensitizer; scaled so ellipticine positive control = 100%; activation, % at 7.58 µM; hit rate 0.055% among 360,000; AID 743238;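 active means mean normalized replicate activation at least 10% and every replicate at or above 10%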;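 further: 0% = median of on-plate neutral control wells and 100% = ellipticine 6 µM median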
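material = 68-5-11 XiGFP fibroblast line | medium = DMEM plus 5-aza-dC sensitizer | schedule = 3 days compound exposure | benchmarks = positive control ellipticine, 6 µM final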
ABHD5 PLIN5 PPI: ABHD5-PLIN5 protein interaction inhibition; hit rate 0.78% among 360,000; inhibition, % at 4 µM; Split G. princeps luciferase complementation, luminescence, 4 h; AID 602281;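 active means inhibition above the mean inhibition across every tested compound plus 3 SD, cut at about 22% in these data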;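 further: 0% = DMSO only wells and the 100% control is not disclosed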
NadD inh: inhibitors of Staphylococcus aureus NadD; purified NadD enzyme, colorimetric absorbance read-out; inhibition, % at 20 µM; hit rate 0.78% among 360,000; in the data active means inhibition above about 26%
Rin1-Abl PPI inh: blocks binding of human Rin1 to Abl; P00519+Q13671; TR-FRET Rin1/Abl binding, biochemical; inhibition, % at 7.35 µM; hit rate 0.4% among 360,000; AID 588664; in the data active means inhibition above about 5%, passing the limit was not always enough
Rpn11 confirm: confirmation of human proteasome Rpn11 inhibitors; shares compounds with Rpn11 block; purified human 26S proteasome, Ub4-pepOG fluorescence polarization; proteasome pretreated with epoxomicin; inhibition, % at 20 µM; hit rate 29% among 1,900; AID 602318
MMP-2 inh: counter-screen for RPN11 inhibitors: inhibition of human MMP-2; hit rate 4% among 1,900; recombinant MMP-2, FRET peptide cleavage fluorescence; inhibition, % at 20 µM; shares compounds with Rpn11 block;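 further: human MMP-2 activated beforehand with APMA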
Target sequence (P08253 whole entry, looked up): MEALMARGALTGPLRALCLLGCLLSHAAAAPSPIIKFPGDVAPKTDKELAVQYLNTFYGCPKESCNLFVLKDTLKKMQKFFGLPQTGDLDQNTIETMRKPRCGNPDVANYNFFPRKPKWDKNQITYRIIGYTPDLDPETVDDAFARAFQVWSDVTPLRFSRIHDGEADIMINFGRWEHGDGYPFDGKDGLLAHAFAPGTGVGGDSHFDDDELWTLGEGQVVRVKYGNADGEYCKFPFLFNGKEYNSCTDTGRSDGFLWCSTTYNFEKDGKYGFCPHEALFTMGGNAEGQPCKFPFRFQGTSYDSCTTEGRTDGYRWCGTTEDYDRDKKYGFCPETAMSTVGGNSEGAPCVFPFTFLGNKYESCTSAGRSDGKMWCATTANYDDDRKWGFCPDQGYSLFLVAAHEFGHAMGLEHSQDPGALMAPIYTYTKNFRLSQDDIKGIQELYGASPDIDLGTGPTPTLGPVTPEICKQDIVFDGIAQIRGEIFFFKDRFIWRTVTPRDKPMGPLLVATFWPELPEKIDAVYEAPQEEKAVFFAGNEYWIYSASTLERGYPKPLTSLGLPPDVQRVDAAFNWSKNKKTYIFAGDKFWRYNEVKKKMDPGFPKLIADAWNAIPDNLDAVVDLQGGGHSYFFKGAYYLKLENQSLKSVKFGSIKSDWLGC
Thrombin inh: blocks bovine thrombin, flagging nonselective RPN11 hits. inhibition, % at 20 µM. shares compounds with Rpn11 block. bovine thrombin cleavage of Ub4-pepOG, fluorescence polarization. hit rate 13% among 1,900;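 active means mean inhibition at least 40% at 20 µM, or signal 3 deviations below plate average, so some actives read negative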;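 further: plate controls were thrombin with DMSO for no effect and buffer wells lacking thrombin for full effect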
Starred values were filed as active, the others as inactive; x = no result shown; + = active, no number. Compounds with a hit are over-represented: about 1.9% of the library has one in this group of screens. Unless noted, no stated cut-off is given here; in the data, active means inhibition above about 40%; inactive means the rest.

SMILES	Rpn11 block	Xi reactivation	ABHD5 PLIN5 PPI	NadD inh	Rin1-Abl PPI inh	Rpn11 confirm	MMP-2 inh	Thrombin inh
COc1ccc(C)cc1Nc1n[n+](-c2ccccc2)c(-c2ccc(N(C)C)cc2)s1	60*	0	5	10	0	75*	3	127*
Oc1cccc(Nc2c3ccccc3nc3ccccc23)c1	-17	0	7	-12	-8	x	x	x
CC(C)NC(=O)N(C)C[C@@H]1Oc2ccc(NS(C)(=O)=O)cc2CC(=O)N(C)C[C@H]1C	x	0	x	x	x	x	x	x
NC(=O)CC(NC(=O)Cc1ccc(Br)cc1)c1ccc(NCCc2ccc(Cl)cc2)c([N+](=O)[O-])c1 (stereo not drawn)	45*	0	-3	-8	1	33	5	-1
CC(C)(C)c1nc2ccccc2c2nnc(SCC(=O)Nc3nc4ccccc4s3)n12	188*	x	-1	6	0	81*	-1	-2
C[C@@H]1CN([C@H](C)CO)C(=O)c2c(c3ccccc3n2C)-c2ccccc2CO[C@H]1CN(C)C(=O)[C@H](C)c1ccccc1	x	0	x	x	x	x	x	x
O=C(N/N=C/c1cccnc1)c1ccc(NC(=O)c2cccc(Cl)c2)cc1	64*	0	-3	-2	0	44*	-8	-15
CCOc1ccc(/C=C2/SC(=S)N(CCC(=O)Nc3ccc(C(=O)O)cc3)C2=O)cc1	79*	0	-1	38*	4	-10	-2	2
COC(=O)c1ccc(NC(=O)Cn2nc(-c3ccncc3)nc2SCC(=O)Nc2nccs2)cc1	34*	x	6	19	0	22	-14	7
CC[C@@H]1CC=CC[C@H](C)Oc2ccccc2C(=O)N(C)[C@@H](C(C)C)C(=O)N1 (mixture of isomers)	x	0	x	x	x	x	x	x
COc1ccccc1NC(=O)CSc1nc(N)c(C#N)cc1C#N	50*	0	0	-6	2	71*	-26	47*
CCC(=O)Nc1ccc2c(c1)C(=O)N(C)C[C@H](OC)[C@@H](C)CN(C(=O)COC)[C@@H](C)CO2	x	0	x	x	x	x	x	x
Cc1ccc(C(=O)NCCCNc2ccc(C(F)(F)F)cc2[N+](=O)[O-])cc1	41*	0	-3	1	0	16	10	5
CCOC(=O)NC(=O)/C(C#N)=C/c1ccc(N(C)C)cc1	126*	0	2	0	-22	117*	-28	98*
COc1ccc(/C=C2\Oc3cc(OCC(=O)N4CCC[C@H]4CO)ccc3C2=O)c(OC)c1	75*	x	0	-1	-2	73*	-53	62*
COc1ccc(-n2c(=O)cc(N3CCOCC3)[nH]c2=O)cc1	0	x	6	-4	2	x	x	x
O=C(N/N=C/c1ccccc1F)c1cc2c(ccc3ccccc32)o1	149*	0	7	12	-5	99*	-11	-16
COc1ccc(C(c2c(O)nc[nH]c2=O)c2c(O)nc[nH]c2=O)cc1	x	0	x	x	x	x	x	x
C[C@@H]1CN([C@@H](C)CO)C(=O)c2cc(NC(=O)Cc3ccccc3)ccc2O[C@@H](C)CCCCO[C@@H]1CN(C)C(=O)Nc1cccc2ccccc12	x	0	x	x	x	x	x	x
O=C(O)c1cccc2c1C(=O)c1ccccc1C2=O	7	0	1	1	-2	x	x	x
Cc1ccc(NC(=O)c2cnccn2)nc1	-4	0	4	1	4	x	x	x
COc1ccc(CN2C(=O)C(Cc3ccccc3)Nc3ncnc(N4CCN(c5ccccc5)CC4)c32)cc1 (stereo not drawn)	13	0	4	25	1	x	x	x
C[C@H](CO)N1C[C@H](C)[C@@H](CN(C)C(=O)C2CC2)Oc2cc(C3=CCCC3)ccc2S1(=O)=O	x	1	x	x	x	x	x	x
Cc1noc(C)c1S(=O)(=O)Nc1ccc2c(c1)C(=O)N([C@@H](C)CO)C[C@@H](C)[C@H](CN(C)C(=O)C1CCCCC1)OCCCC[C@H](C)O2	x	1	x	x	x	x	x	x
O=C(NN1C(=O)/C(=C/C=C/c2ccco2)SC1=S)c1ccccc1O	177*	0	12	40*	5	100*	58*	60*
